ChEMBL document CHEMBL2434876, “Design, synthesis and biological evaluation of 2-substituted quinolines as potential antileishmanial agents” (Eur J Med Chem, 2013)
Activity calls are given as the source filed them. The calls are words filed in the database; no cut-off is given here.

Experiments:
[1] = Selectivity index, ratio of CC50 for African green monkey Vero cells to IC50 for Leishmania donovani MHOM/IN/80/Dd8 amastigotes; assay type: functional
Method in brief: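 Selectivity index is Vero CC50 divided by IC50 against intracellular L. donovani amastigotes in J774A.1 cells, each measured over 72 h.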

[2] = Cytotoxicity against African green monkey Vero cells after 72 hrs by MTT assay; assay type: cell-based; details: chlorocebus sabaeus
Method in brief: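 Exponentially growing Vero cells (1 x 10^5/well) exposed 72 h at 37°C, 5% CO2, to 7-point threefold dilutions from 400 µM (DMSO stocks diluted in medium), with DMSO vehicle controls. MTT added for 2 h, formazan dissolved in DMSO, absorbance read at 544 nm. CC50 is the concentration halving viability versus medium-only cells; mean of two independent experiments.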

[3] = Drug metabolism in mouse liver microsomes at 1 uM after 30 mins by LC-MS/MS analysis; assay type: ADME, Microsome; details: read-out: Drug metabolism
Method in brief: (§1)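 Liver microsomes (1 mg/mL protein) in sodium phosphate buffer pH 7.4 with 5 mM NADPH, preincubated 10 min at 37°C. Test compound taken from a 200 µM acetonitrile:DMSO (96:4) stock. Samples analysed by LC/MS/MS as analyte/internal standard peak-area ratio. Percent metabolized at 30 min relative to 0 min; NADPH-free controls run in parallel.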

[4] = Drug metabolism in hamster liver microsomes at 1 uM after 30 mins by LC-MS/MS analysis; assay type: ADME, Microsome; details: cricetinae, read-out: Drug metabolism; method in brief: as §1
Leishmania donovani [5] = test: Antileishmanial activity against Leishmania donovani MHOM/IN/80/Dd8 amastigotes infected in mouse J774A1 cells assessed as parasite growth inhibition after 72 hrs by luciferase reporter gene assay; assay type: functional, organism-based; details: MHOM/IN/80/Dd8, J774.A1, 72 h
Method in brief: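 J774A.1 macrophages (4 x 10^3/well) in RPMI-1640 with 10% FCS for 24 h, then infected with stationary-phase luciferase-expressing promastigotes (4 x 10^4/well). Non-internalized parasites washed off after 24 h. Compounds given as 7-point serial dilution from 100 µM for 72 h at 37°C. Steady-Glo luminescence read; IC50 from four-parameter Hill fit, mean of two independent experiments.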

Leishmania donovani [6] = test: Antileishmanial activity against Leishmania donovani MHOM/IN/80/Dd8 amastigotes infected in golden hamster assessed as parasite growth inhibition at 50 mg/kg, po bid for 5 days measured on day 7 by Giemsa staining assay; assay type: functional
Method in brief: (§2)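 Inbred golden hamsters, 40-45 g, infected intracardially with 1 x 10^7 L. donovani amastigotes. Animals with +1 spleen biopsy grade (5-15 amastigotes/100 nuclei) were randomized, 5-6 per group. Dosing in distilled water/PBS began 48 h after biopsy and ran 5 consecutive days. Post-treatment spleen biopsy on day 7, Giemsa count; percent inhibition corrected for initial count and untreated-control increase.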

[7] = Drug metabolism in human liver microsomes at 1 uM after 30 mins by LC-MS/MS analysis; assay type: ADME, Microsome; details: read-out: Drug metabolism; method in brief: as §1
Leishmania donovani [8] = test: Antileishmanial activity against Leishmania donovani MHOM/IN/80/Dd8 amastigotes infected in golden hamster assessed as parasite growth inhibition at 30 mg/kg, po qd for 5 days measured on day 7 by Giemsa staining assay; assay type: functional; details: read-out: GI; method in brief: as §2
Leishmania donovani [9] = test: Antileishmanial activity against Leishmania donovani MHOM/IN/80/Dd8 amastigotes infected in golden hamster assessed as parasite growth inhibition at 50 mg/kg, ip qd for 5 days measured on day 7 by Giemsa staining assay; assay type: functional; method in brief: as §2
[10] = Solubility of the compound; assay type: physicochemical

SMILES	metabolised at 0.5 h, 1 µM [3] [%]	metabolised at 0.5 h, 1 µM [4] [%]	metabolised at 0.5 h, 1 µM [7] [%]	Ratio CC50/IC50 [1]	CC50 at 72 h [2] [µM]	IC50 (Leishmania donovani [5]) [µM]	growth inhibition (GI) (Leishmania donovani [6])	inhibition in vivo at 50 mg/kg (Leishmania donovani [6]; read-out: GI) [%]	inhibition in vivo at 30 mg/kg (Leishmania donovani [8]) [%]	growth inhibition (GI) (Leishmania donovani [9])	solubility [10] [µg/mL]
COc1ccc(-c2cc(/C=C/CO)nc3cc(F)c(Cl)cc23)cc1	30	23	14	22.26	26.8	1.2	inactive	–	–	–	–
CC1CN(c2cc(/C=C/CO)nc3cc(F)c(Cl)cc23)CC(C)O1 (configuration not stated)	50	99	17	8.97	41.3	4.75	–	–	–	–	–
COc1ccc2nc(/C=C/CO)ccc2c1	–	–	–	1.42	45.9	32.4	–	–	–	–	–
OC/C=C/c1cc(N2CCOCC2)c2cc(Cl)c(F)cc2n1	–	–	–	–	–	–	–	84.3	–	–	–
COc1cc2nc(/C=C/CO)cc(N3CCOCC3)c2cc1Cl	44	86	31	13.92	51.8	3.72	–	–	–	–	–
OC/C=C/c1ccc2c(F)c(Cl)ccc2n1	–	–	–	4.76	19.5	4.1	–	–	–	–	–
CCCCCCCCCCCCCCCCOP(=O)([O-])OCC[N+](C)(C)C [MILTEFOSINE]	–	–	–	6.27	52.7	–	–	–	96.5	–	–
OC/C=C/c1cc(N2CCOCC2)c2cc(Cl)ccc2n1	56	88	43	10.65	46.9	4.4	–	–	–	–	–
OC/C=C/c1cc(N2CCCCC2)c2cc(Cl)c(F)cc2n1	81	100	39	7.86	22.3	2.84	–	–	–	–	–
CN(C)c1cc(/C=C/CO)nc2cc(F)c(Cl)cc12	–	–	–	1.8	41.6	23	–	–	–	–	–
FC/C=C/c1ccc2ccccc2n1	100	–	100	5.77	38.6	6.68	–	–	–	–	> 1000
OC/C=C/c1cc(-c2cccc(F)c2)c2cc(Cl)c(F)cc2n1	40	59	25	12.08	21.6	1.79	–	–	–	–	–
CN1CCN(c2cc(/C=C/CO)nc3cc(F)c(Cl)cc23)CC1	27	89	27	7.58	44.6	5.88	–	–	–	–	–
O=C(O)/C=C/c1ccc2ccccc2n1	–	–	–	>7.96	> 400	50.2	–	–	–	–	–
OC/C=C/c1cc(-c2ccc(F)cc2)c2cc(Cl)c(F)cc2n1	51	53	25	–	24.6	1.43	–	–	–	–	–

Further lines, with some results ahead:

metabolised at 0.5 h, 1 µM [3] [%]	metabolised at 0.5 h, 1 µM [4] [%]	metabolised at 0.5 h, 1 µM [7] [%]	SMILES	Ratio CC50/IC50 [1]	CC50 at 72 h [2] [µM]	IC50 (Leishmania donovani [5]) [µM]	growth inhibition (GI) (Leishmania donovani [6])	inhibition in vivo at 50 mg/kg (Leishmania donovani [6]; read-out: GI) [%]	inhibition in vivo at 30 mg/kg (Leishmania donovani [8]) [%]	growth inhibition (GI) (Leishmania donovani [9])	solubility [10] [µg/mL]
97	–	44	NC(=O)/C=C/c1ccc2ccccc2n1	3.74	76.3	20.4	–	–	–	–	–
33	94	27	OC/C=C/c1cc(Oc2ccc(F)cc2)c2cc(Cl)ccc2n1	18.07	35.4	1.96	–	–	–	–	–
100	–	100	N#C/C=C/c1ccc2ccccc2n1	5.41	155	28.6	–	–	–	–	–
34	–	8	COc1ccc(-c2cc(/C=C/CO)nc3ccc(Cl)cc23)cc1	168.72	37.1	0.22	–	–	–	–	–
60	–	50	OC/C=C/c1ccc2cc(Cl)c(F)cc2n1	5.54	79.6	14.3	–	–	–	–	–
99	–	22	OCC#Cc1ccc2ccccc2n1	2.45	26.2	10.7	–	–	–	–	–
100	–	96	OC/C=C/c1ccc2ccccc2n1	3.17	31.9	10	–	–	–	inactive	–
83	–	25	OC/C=C/c1cc(-c2ccc(F)cc2)c2cc(Cl)ccc2n1	20.71	32.5	1.57	–	–	–	–	–
100	–	87	OC/C=C/c1ccc2cc(Cl)ccc2n1	33.59	28.9	0.86	–	–	–	–	–
100	–	98	CCCc1ccc2ccccc2n1	<1.25	126	> 100	–	–	–	–	–
100	–	76	OC/C=C/c1ccc2cc(F)ccc2n1	2.86	51.2	17.9	–	–	–	–	–
